Data on 13 compounds can be found in ChEMBL document CHEMBL1949631, “Novel 3-phenylpiperidine-4-carboxamides as highly potent and orally long-acting neurokinin-1 receptor antagonists with reduced CYP3A induction” (Bioorg Med Chem, 2012).

Series [1] has as its target Substance-P receptor (Homo sapiens, UniProt P25103). As to the kind of experiment: Displacement of [125I]BH-SP from tachykinin NK1 receptor in human IM9 cells after 30 mins by scintillation counting. Format: cell-based, IM-9. A digest of the protocol:
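Receptor membranes from human IM-9 lymphoblasts (grown 3 days, homogenised, spun 40,000 g) in 50 mM Tris-HCl pH 7.4 with 0.02% BSA, protease inhibitors and 3 mM MnCl2. Incubated with [125I]BH-SP (final 130 pM) for 30 min at room temperature in 0.2 mL. Nonspecific binding defined with 2×10^-6 M SP. Read by rapid GF/C filtration (PEI-soaked filters), three washes, scintillation counting.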

Series [2] has as its system Cavia porcellus. Description: Inhibition of GR73632-induced increase in locomotor activity in Hartley guinea pig at 0.3 mg/kg, iv after 5 mins relative to control. Format: functional. In short, it runs like this:
(§1)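 Male Hartley guinea pigs, 6–8 per group. Compound or vehicle in DMA-PEG400 (1:1, v/v), 0.5 mL/kg, given intravenously just before intracerebroventricular infusion of the NK1 agonist […]. %inh. is taken from activity counts relative to vehicle-treated and sham-infused groups. Values are averages of 5–10 independent experiments.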

A short description of series [3]: Metabolic stability in human liver microsomes assessed as parent compound remaining at 1 uM after 15 to 30 mins by HPLC analysis. Format: ADME, Microsome. The conditions noted are these: liver microsomes, read-out: Stability. A digest of the protocol: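 Compound at 1 μM incubated with human liver microsomes for 15 and 30 min under standard conditions. Remaining parent compound quantified by HPLC and expressed as μL/mg/min.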
In general terms: Liver microsomes are a subcellular fraction often used to study metabolism.

Series [4] relates to Cavia porcellus. As to the kind of experiment: Inhibition of GR73632-induced increase in locomotor activity in po dosed Hartley guinea pig after 1 hr. Format: functional. The conditions noted are these: read-out: ID50 (the source's name). In short, it runs like this: (§2)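 Male Hartley guinea pigs, 6–8 per group, dosed orally with compound suspended in 0.5% methylcellulose (2 mL/kg), or vehicle, 0.75 h (1 h line) or 23.75 h (24 h line) before intracerebroventricular […] infusion. %inh. comes from locomotor counts corrected for the sham-infused group against the vehicle control. ID50 and 95% CI come from linear regression of the dose–response.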

In series [5] the test system is Cavia porcellus. Description: Inhibition of GR73632-induced increase in locomotor activity in Hartley guinea pig at 0.1 mg/kg, iv after 5 mins relative to control. Format: functional. In short, it runs like this: as §1
For series [6], the system named is Cavia porcellus. As to the kind of experiment: Inhibition of GR73632-induced increase in locomotor activity in po dosed Hartley guinea pig after 24 hrs. The conditions noted are these: read-out: ID50 (the source's name). Format: functional. In short, it runs like this:
as §2

Substance-P receptor, sequence (P25103 whole entry): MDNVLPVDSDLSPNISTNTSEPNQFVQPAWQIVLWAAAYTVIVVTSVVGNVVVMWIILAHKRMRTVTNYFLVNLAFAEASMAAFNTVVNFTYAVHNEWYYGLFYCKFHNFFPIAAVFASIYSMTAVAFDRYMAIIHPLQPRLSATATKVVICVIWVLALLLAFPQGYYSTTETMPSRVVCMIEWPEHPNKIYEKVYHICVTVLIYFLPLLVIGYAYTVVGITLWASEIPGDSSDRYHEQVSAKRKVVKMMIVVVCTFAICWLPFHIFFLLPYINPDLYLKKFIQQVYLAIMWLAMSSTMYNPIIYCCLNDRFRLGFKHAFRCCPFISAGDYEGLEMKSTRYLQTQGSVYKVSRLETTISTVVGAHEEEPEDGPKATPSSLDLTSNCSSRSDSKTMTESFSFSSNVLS

The IC50 is the concentration at which inhibition is half-maximal. In turn, `CCc1ccccc1[C@H]1CN(C(=O)C2CCN(C(C)=O)CC2)CC[C@@H]1C(=O)N(C)Cc1cc(C(F)(F)F)cc(C(F)(F)F)c1` (racemic) returned a half-maximal inhibitory concentration (IC50) in series [1] of 0.064 nM.

Turning to `CC(=O)NCC(=O)N1CC[C@@H](C(=O)N(C)Cc2cc(C(F)(F)F)cc(C(F)(F)F)c2)[C@H](c2ccccc2)C1` (racemic), in series [1], the concentration for half-maximal inhibition (IC50) came out at 12 nM.

In turn, `CC(=O)N1CCC(C(=O)N2CC[C@H](C(=O)N(C)Cc3cc(C(F)(F)F)cc(C(F)(F)F)c3)[C@@H](c3ccccc3C(C)C)C2)CC1` (racemic) displayed an IC50 in series [1] of 0.21 nM.

`CC(=O)N1CC[C@@H](C(=O)N(C)Cc2cc(C(F)(F)F)cc(C(F)(F)F)c2)[C@H](c2ccccc2)C1` (racemic) returned a half-inhibitory concentration (IC50) in series [1] of 2.6 nM.

In turn, `CC(=O)N1CCC(C(=O)N2CC[C@@H](C(=O)NCc3cc(C(F)(F)F)cc(C(F)(F)F)c3)[C@H](c3ccccc3)C2)CC1` (racemic) displayed a 50% inhibitory concentration (IC50) in series [1] of 2.7 nM.

For orientation: inhibition in vivo means the relative decrease from the control value, in per cent. High values mean a response far below the control, low ones a response near the control. `CNC(=O)N1CC[C@H](C(=O)N(C)Cc2cc(C(F)(F)F)cc(C(F)(F)F)c2)[C@@H](c2ccc(F)cc2C)C1` (racemic): 0.3 mg/kg produced 80% inhibition in vivo in series [2]. Also, the microsomal CLint at 1 µM in series [3] was 199 µL/min/mg. The compound further showed a concentration for half-maximal inhibition (IC50) in series [1] of 0.048 nM.

Take `Cc1cc(F)ccc1[C@H]1CN(C(=O)C(N)=O)CC[C@@H]1C(=O)N(C)Cc1cc(C(F)(F)F)cc(C(F)(F)F)c1`: the microsomal CLint at 1 µM in series [3] was 30 µL/min/mg. In addition, the ED50 in series [4] is 0.14 mg/kg; in series [6] it was 0.72 mg/kg. 0.1 mg/kg produced 88.8% inhibition in vivo in series [5]. The compound also displayed a 50% inhibitory concentration (IC50) in series [1] of 0.02 nM.

With `CC(=O)N1CC[C@H](C(=O)N(C)Cc2cc(C(F)(F)F)cc(C(F)(F)F)c2)[C@H](c2ccccc2)C1` (racemic), the IC50 in series [1] is 3.2 nM.

Take `CC(=O)N1CCC(C(=O)N2CC[C@@H](C(=O)N(C)Cc3cc(C(F)(F)F)cc(C(F)(F)F)c3)[C@H](c3ccccc3)C2)CC1` (racemic): testing at 0.3 mg/kg in series [2] gave an inhibition in vivo of 72.1%.

As to `Cc1cc(F)ccc1[C@@H]1CN(C(=O)C(N)=O)CC[C@H]1C(=O)N(C)Cc1cc(C(F)(F)F)cc(C(F)(F)F)c1`, the 50% inhibitory concentration (IC50) in series [1] is > 100 nM.

For the compound `Cc1cc(F)ccc1[C@H]1CN(C(N)=O)CC[C@@H]1C(=O)N(C)Cc1cc(C(F)(F)F)cc(C(F)(F)F)c1` (racemic), in series [2], the inhibition in vivo at 0.3 mg/kg worked out at 80.3%. Further, in series [3], the microsomal CLint at 1 µM is 112 µL/min/mg. Also, the 50% inhibitory concentration (IC50) in series [1] came out at 0.035 nM.

The compound `CN(Cc1cc(C(F)(F)F)cc(C(F)(F)F)c1)C(=O)[C@H]1CCNC[C@H]1c1ccccc1` (relative stereo) registered a half-maximal inhibitory concentration (IC50) in series [1] of 5.6 nM.

As for `CC(=O)N1CCC(C(=O)N2CC[C@H](C(=O)N(C)Cc3cc(C(F)(F)F)cc(C(F)(F)F)c3)[C@@H](c3ccc(F)cc3)C2)CC1` (racemic), 0.3 mg/kg produced 41.4% inhibition in vivo in series [2]. Further, in series [1], the IC50 amounted to 0.052 nM.
